Measurements as given in ChEMBL document CHEMBL3352728, “Synthesis and biological evaluation of 1,2,3-triazole linked aminocombretastatin conjugates as mitochondrial mediated apoptosis inducers” (Bioorg Med Chem, 2014).

Columns and labels:
Format in all cases: functional, cell-based
[1] = test system: MCF7; assay: Cytotoxicity against human MCF7 cells after 48 hrs by MTT assay; details: MCF7, 48 h
Summary of the method: (§1)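 MTT assay. Cells seeded at 1×10^4 per well in DMEM with 10% FBS and grown 24 h at 37 °C under CO2. Compounds diluted in medium, vehicle control included, 48 h exposure. MTT (5 mg/mL stock) added for 4 h, formazan dissolved in DMSO, absorbance read at 570 nm. IC50 taken as the average of three independent experiments.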

[2] = test system: ACHN; assay: Cytotoxicity against human ACHN cells after 48 hrs by MTT assay; summary of the method: as §1
[3] = test system: A549; assay: Cytotoxicity against human A549 cells after 48 hrs by MTT assay; details: A549, 48 h; summary of the method: as §1
[4] = test system: HeLa; assay: Cytotoxicity against human HeLa cells after 48 hrs by MTT assay; summary of the method: as §1
[5] = test system: HepG2; assay: Cytotoxicity against human HepG2 cells after 48 hrs by MTT assay; details: HepG2, 48 h; summary of the method: as §1

Row | Structure (SMILES) | IC50 [1] | IC50 [2] | IC50 [3] | IC50 [4] | IC50 [5]
1 | COc1cccc(Cn2cc(C(=O)Nc3cc(/C=C\c4cc(OC)c(OC)c(OC)c4)cc(OC)c3OC)nn2)c1 | 1270 nM | 2890 nM | 406 nM | 570 nM | 513 nM
2 | COc1cc(/C=C\c2cc(OC)c(OC)c(OC)c2)cc(NC(=O)c2cn(Cc3cc(OC)c(OC)c(OC)c3)nn2)c1OC | 1380 nM | 4760 nM | 181 nM | 720 nM | 3390 nM
3 | COc1cccc(Cn2cc(C(=O)Nc3cc(/C=C\c4cc(OC)c(OC)c(OC)c4)ccc3OC)nn2)c1 | 1610 nM | 5270 nM | 1860 nM | 1140 nM | 1800 nM
4 | COc1cccc(Cn2cc(C(=O)Nc3c(/C=C\c4cc(OC)c(OC)c(OC)c4)ccc(OC)c3O)nn2)c1 | 1940 nM | 9510 nM | 1620 nM | 4570 nM | 1950 nM
5 | COc1ccc(/C=C\c2cc(OC)c(OC)c(OC)c2)c(NC(=O)c2cn(Cc3ccc(F)cc3)nn2)c1O | 1860 nM | 3390 nM | 568 nM | 330 nM | 354 nM
6 | COc1ccc(/C=C\c2cc(OC)c(OC)c(OC)c2)c(NC(=O)c2cn(Cc3cc(OC)c(OC)c(OC)c3)nn2)c1O | 2400 nM | 5130 nM | 830 nM | 770 nM | 1700 nM
7 | COc1ccc(Cn2cc(C(=O)Nc3c(/C=C\c4cc(OC)c(OC)c(OC)c4)ccc(OC)c3O)nn2)cc1 | 2620 nM | 5890 nM | 1450 nM | 3540 nM | 1200 nM
8 | COc1ccc(/C=C\c2cc(OC)c(OC)c(OC)c2)cc1NC(=O)c1cn(Cc2cc(OC)c(OC)c(OC)c2)nn1 | 1510 nM | 2040 nM | 89 nM | 190 nM | 620 nM
